This note sets out measurements from PMC11384490 (Translational Lung Cancer Research, 2024).

Data set [1] concerns orthotopic LLC pulmonary xenografts. In words: Orthotopic pulmonary LLC tumor imaging and boundary analysis. It is filed as in vivo, C57BL/6 mice.
Data set [2] deals with 4T1 lung metastatic nodules. In words: Imaging of experimental lung metastasis model. Particulars: iRGD-ZW800 10 nmol, 4 h vs ICG 100 nmol, 24 h; result in words. It is filed as in vivo, Balb/c mouse. A digest of the protocol:
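Balb/c mice received 4T1 cells by tail vein and were observed weekly. After four weeks, the test compound (10 nmol) was given by tail vein. The chest was opened 4 h later and the lungs were imaged with an intraoperative NIRF imager. Control mice got ICG (100 nmol) and were imaged the same way after 24 h.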

The nature of data set [3]: NIRF imaging and biodistribution in NSCLC subcutaneous tumor mouse model. The class given is in vivo, BALB/c nude mice. Particulars: mouse, in vivo, iv, 10 nmol. A digest of the protocol:
(§1)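 A549 cells in 100 µL PBS were injected subcutaneously into the left armpit of isoflurane-anaesthetised BALB/c nude mice, and tumours were sized by caliper (V=a2bπ/2). At about 100 mm3, mice (n=3) got the test compound (10 nmol) by tail vein. IVIS imaging ran from 1 h to several days, and tumour-to-background ratio was calculated. At 96 h, organs were excised, imaged, and organ-to-muscle fluorescence ratios averaged over 3 mice.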

For another data set, the system named is A549 subcutaneous tumors. Described as above. The class given is in vivo, BALB/c nude mice. A digest of the protocol:
as §1

The next data set can be described thus: Water solubility. The class given is physicochemical. Particulars: result in words.

The structures appear in SMILES notation.

Regarding `CC1(C)C(/C=C/C2=C(Oc3ccc(CCC(=O)N[C@H]4CSSC[C@@H](C(=O)O)NC(=O)[C@H](CC(=O)O)NC(=O)[C@@H]5CCCN5C(=O)CNC(=O)[C@H](CCCCN)NC(=O)[C@H](CC(=O)O)NC(=O)CNC(=O)[C@H](CCCNC(=N)N)NC4=O)cc3)C(=C/C=C3/N(CCC[N+](C)(C)C)c4ccc(S(=O)(=O)O)cc4C3(C)C)/CCC2)=[N+](CCC[N+](C)(C)C)c2ccc(S(=O)(=O)O)cc21` [iRGD-ZW800], the “ratio of tumor to lung fluorescence intensity” value in data set [1] (10 nmol tail vein, 24 h, FLI-10B imaging, ImageJ, standard deviation 0.18) is given as 2.2. Moreover, in data set [1] (lung tumor imaging in C57BL/6J mice, all ratios), the tumor background ratios entry is listed as “greater than 1.5”. Further, the “detection of metastatic lung nodules compared with ICG” value in data set [2] was “superior ability to detect more nodules”. For the same molecule, in data set [3], the tissue to tissue ratio at 96 h is 16.6. The “peak tumor-to-background ratio (TBRmax)” value in the data set with A549 subcutaneous tumors (10 nmol per animal via tail vein, peak 96 h after injection, IVIS imaging, n=3) amounted to 4.3±1.04. The “Fluorescence intensity ratio Sp/M (spleen/muscle)” value in the data set with A549 subcutaneous tumors (ex vivo organs, 96 h after 10 nmol i.v., AVG of 3 mice, SD 0.19) was 0.85. Moreover, the “Fluorescence intensity ratio In/M (intestine/muscle)” value in the data set with A549 subcutaneous tumors (ex vivo organs, 96 h after 10 nmol i.v., AVG of 3 mice, SD 0.58) is recorded as 1.43. Further, the “Fluorescence intensity ratio H/M (heart/muscle)” value in the data set with A549 subcutaneous tumors (ex vivo organs, 96 h after 10 nmol i.v., AVG of 3 mice, SD 0.60) was 1.50. Further, the “Fluorescence intensity ratio Ki/M (kidney/muscle)” value in the data set on A549 subcutaneous tumors (ex vivo organs, 96 h after 10 nmol i.v., AVG of 3 mice, SD 1.64) amounted to 4.57. Besides, the “Fluorescence intensity ratio St/M (stomach/muscle)” value with A549 subcutaneous tumors (ex vivo organs, 96 h after 10 nmol i.v., AVG of 3 mice, SD 1.85) was 3.67. For the same molecule, in the data set on A549 subcutaneous tumors (ex vivo organs, 96 h after 10 nmol i.v., AVG of 3 mice, SD 2.55), the “Fluorescence intensity ratio Li/M (liver/muscle)” value was determined as 5.28. In the data set with A549 subcutaneous tumors (ex vivo organs, 96 h after 10 nmol i.v., AVG of 3 mice, SD 2.67), the “Fluorescence intensity ratio L/M (lung/muscle)” value is reported as 5.01. The “Fluorescence intensity ratio C/M (colon/muscle)” value in the data set with A549 subcutaneous tumors (ex vivo organs, 96 h after 10 nmol i.v., AVG of 3 mice, SD 3.74) worked out at 6.80. For the same molecule, the imaging window in the data set on A549 subcutaneous tumors (in vivo, 10 nmol tail vein, imaged periodically over 6 days) is reported as no less than 6 days. The water solubility entry was “good water solubility” in “Water solubility” and “highly soluble in water” in “Water solubility” (listed as iRGD fluorescent tracer).
